Results from ChEMBL document CHEMBL5230144, “Synthesis and Biological Evaluation of Celastrol Derivatives with Improved Cytotoxic Selectivity and Antitumor Activities” (J Nat Prod, 2021).

What was measured:
[1] = Cytotoxicity against human mesenchymal bone marrow stem cells measured after 48 hrs by MTT assay; assay type: toxicity, cell-based
MDA-MB-231 = assay: cells; conditions: Homo sapiens, MDA-MB-231, 48 h
MCF7 = assay: cells; conditions: Homo sapiens, MCF7, 48 h
[2] = molecular target: T1, Heat shock protein HSP 90-beta/Hsp90 co-chaperone Cdc37 (Homo sapiens, UniProt P08238+Q16543); assay: Disruption of His-tagged full length HSP90 (unknown origin)/GST-tagged Cdc37 (unknown origin) at 50 uM measured after 1 hr by HTRF method; assay type: protein-complex assay
Procedure, shortened: (§1)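 HTRF in PBS with […], pH 7.3: His-tagged full-length Hsp90 and GST-tagged Cdc37 (each 250 nM final) with compound, 37 °C for 1 h. Anti-GST-Cryptate and anti-6His-XL665 then added for 0.5 h at 37 °C. Time-resolved fluorescence read at ex 320 nm, em 665/620 nm; ratio (665/620) × 10 000.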

KB = assay: cells; conditions: Homo sapiens, 48 h
A549 = assay: cells; conditions: Homo sapiens, A549, 48 h
[3] = molecular target: T1, Heat shock protein HSP 90-beta/Hsp90 co-chaperone Cdc37; assay: Disruption of His-tagged full length HSP90 (unknown origin)/GST-tagged Cdc37 (unknown origin) measured after 1 hr by HTRF method; assay type: protein-complex assay; procedure, shortened: as §1

T1 sequence (P08238 whole entry): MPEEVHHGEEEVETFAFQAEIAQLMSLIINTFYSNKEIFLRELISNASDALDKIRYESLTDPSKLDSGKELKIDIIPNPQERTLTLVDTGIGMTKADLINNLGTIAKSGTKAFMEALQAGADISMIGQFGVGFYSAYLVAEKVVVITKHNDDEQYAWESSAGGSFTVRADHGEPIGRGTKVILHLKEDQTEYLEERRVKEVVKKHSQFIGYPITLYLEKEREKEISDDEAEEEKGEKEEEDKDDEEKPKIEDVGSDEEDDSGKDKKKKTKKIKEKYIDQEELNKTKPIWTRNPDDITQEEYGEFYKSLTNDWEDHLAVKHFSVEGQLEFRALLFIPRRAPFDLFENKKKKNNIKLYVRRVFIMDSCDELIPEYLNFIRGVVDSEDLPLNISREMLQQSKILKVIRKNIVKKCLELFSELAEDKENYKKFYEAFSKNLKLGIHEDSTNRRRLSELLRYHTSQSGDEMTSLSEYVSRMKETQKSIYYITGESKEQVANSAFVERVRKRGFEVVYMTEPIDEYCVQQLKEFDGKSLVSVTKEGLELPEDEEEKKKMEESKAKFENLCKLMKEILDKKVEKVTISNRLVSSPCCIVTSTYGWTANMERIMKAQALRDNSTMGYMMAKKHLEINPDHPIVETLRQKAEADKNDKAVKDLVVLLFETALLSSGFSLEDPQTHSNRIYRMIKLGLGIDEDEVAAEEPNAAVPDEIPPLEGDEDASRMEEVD
T1 sequence (Q16543 whole entry): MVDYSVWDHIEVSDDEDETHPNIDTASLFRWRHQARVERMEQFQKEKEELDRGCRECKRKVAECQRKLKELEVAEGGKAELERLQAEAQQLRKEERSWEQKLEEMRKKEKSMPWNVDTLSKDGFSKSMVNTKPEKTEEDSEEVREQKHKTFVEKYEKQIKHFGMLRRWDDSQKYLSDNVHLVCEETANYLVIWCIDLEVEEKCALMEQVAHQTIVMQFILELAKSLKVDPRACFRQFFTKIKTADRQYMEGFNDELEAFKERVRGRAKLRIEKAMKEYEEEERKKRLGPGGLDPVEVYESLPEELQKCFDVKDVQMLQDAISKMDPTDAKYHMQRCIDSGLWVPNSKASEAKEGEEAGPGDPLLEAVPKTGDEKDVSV

Row | IC50 (MDA-MB-231) | IC50 (MCF7) | inhibition [2] | IC50 (KB) | IC50 (A549) | IC50 [3] | SMILES | IC50 at 48 h [1]
1 | 500 nM | – | – | – | – | – | C#CCOC(=O)[C@]1(C)CC[C@]2(C)CC[C@]3(C)C4=CC=C5C(=CC(=O)C(OC(=O)/C=C/c6ccccc6)=C5C)[C@]4(C)CC[C@@]3(C)[C@@H]2C1 | 2800 nM
2 | – | – | – | – | – | 1700 nM | C#CCOC(=O)[C@]1(C)CC[C@]2(C)CC[C@]3(C)C4=CC=C5C(=CC(=O)C(O)=C5C)[C@]4(C)CC[C@@]3(C)[C@@H]2C1 | –
3 | 200 nM | – | – | – | – | – | C#CCOC(=O)[C@]1(C)CC[C@]2(C)CC[C@]3(C)C4=CC=C5C(=CC(=O)C(OC(=O)N6CCN(c7ccc(Cl)cc7)CC6)=C5C)[C@]4(C)CC[C@@]3(C)[C@@H]2C1 | 1600 nM
4 | 900 nM | 600 nM | 86% | 600 nM | 1300 nM | – | CCCCOC(=O)[C@]1(C)CC[C@]2(C)CC[C@]3(C)C4=CC=C5C(=CC(=O)C(O)=C5C)[C@]4(C)CC[C@@]3(C)[C@@H]2C1 | –
5 | 500 nM | – | – | – | – | – | C#CCOC(=O)[C@]1(C)CC[C@]2(C)CC[C@]3(C)C4=CC=C5C(=CC(=O)C(OC(=O)/C=C/C)=C5C)[C@]4(C)CC[C@@]3(C)[C@@H]2C1 | 3000 nM
6 | 400 nM | – | – | – | – | – | C#CCOC(=O)[C@]1(C)CC[C@]2(C)CC[C@]3(C)C4=CC=C5C(=CC(=O)C(OC(=O)c6ccc(F)cc6)=C5C)[C@]4(C)CC[C@@]3(C)[C@@H]2C1 | 2000 nM
7 | 800 nM | 500 nM | 87.4% | 600 nM | 1100 nM | – | CCCOC(=O)[C@]1(C)CC[C@]2(C)CC[C@]3(C)C4=CC=C5C(=CC(=O)C(O)=C5C)[C@]4(C)CC[C@@]3(C)[C@@H]2C1 | –
8 | 100 nM | – | – | – | – | – | C#CCOC(=O)[C@]1(C)CC[C@]2(C)CC[C@]3(C)C4=CC=C5C(=CC(=O)C(OC(=O)N(CCCC)CCCC)=C5C)[C@]4(C)CC[C@@]3(C)[C@@H]2C1 | 1200 nM
9 | 400 nM | 600 nM | 88.8% | 600 nM | 1000 nM | – | COCCCOC(=O)[C@]1(C)CC[C@]2(C)CC[C@]3(C)C4=CC=C5C(=CC(=O)C(O)=C5C)[C@]4(C)CC[C@@]3(C)[C@@H]2C1 | –
10 | 400 nM | – | – | – | – | – | C#CCOC(=O)[C@]1(C)CC[C@]2(C)CC[C@]3(C)C4=CC=C5C(=CC(=O)C(OC(=O)C(=C)C)=C5C)[C@]4(C)CC[C@@]3(C)[C@@H]2C1 | 2400 nM
11 | 300 nM | – | – | – | – | – | C#CCOC(=O)[C@]1(C)CC[C@]2(C)CC[C@]3(C)C4=CC=C5C(=CC(=O)C(OC(=O)N(CCC)CCC)=C5C)[C@]4(C)CC[C@@]3(C)[C@@H]2C1 | 900 nM
12 | 700 nM | – | – | – | – | – | C#CCOC(=O)[C@]1(C)CC[C@]2(C)CC[C@]3(C)C4=CC=C5C(=CC(=O)C(OC(=O)C=C)=C5C)[C@]4(C)CC[C@@]3(C)[C@@H]2C1 | 3700 nM
13 | 800 nM | 400 nM | 89.9% | 300 nM | 800 nM | – | C=CCOC(=O)[C@]1(C)CC[C@]2(C)CC[C@]3(C)C4=CC=C5C(=CC(=O)C(O)=C5C)[C@]4(C)CC[C@@]3(C)[C@@H]2C1 | –
14 | 300 nM | – | – | – | – | – | C#CCOC(=O)[C@]1(C)CC[C@]2(C)CC[C@]3(C)C4=CC=C5C(=CC(=O)C(OC(=O)/C=C/c6ccccc6F)=C5C)[C@]4(C)CC[C@@]3(C)[C@@H]2C1 | 1400 nM
15 | 800 nM | 1800 nM | 87% | 1900 nM | 6300 nM | – | CC1=C(O)C(=O)C=C2C1=CC=C1[C@@]2(C)CC[C@@]2(C)[C@@H]3C[C@](C)(C(=O)OCCCl)CC[C@]3(C)CC[C@]12C | –
16 | 300 nM | – | – | – | – | – | C#CCOC(=O)[C@]1(C)CC[C@]2(C)CC[C@]3(C)C4=CC=C5C(=CC(=O)C(OC(=O)N6CCN(c7ccccc7OC)CC6)=C5C)[C@]4(C)CC[C@@]3(C)[C@@H]2C1 | 1800 nM
17 | 300 nM | – | – | – | – | – | C#CCOC(=O)[C@]1(C)CC[C@]2(C)CC[C@]3(C)C4=CC=C5C(=CC(=O)C(OC(=O)/C=C/c6cccc(Cl)c6)=C5C)[C@]4(C)CC[C@@]3(C)[C@@H]2C1 | 2000 nM
18 | 300 nM | – | – | – | – | – | C#CCOC(=O)[C@]1(C)CC[C@]2(C)CC[C@]3(C)C4=CC=C5C(=CC(=O)C(OC(=O)c6ccc(Br)cc6)=C5C)[C@]4(C)CC[C@@]3(C)[C@@H]2C1 | 2200 nM
19 | – | – | – | – | – | 6200 nM | CC1=C(O)C(=O)C=C2C1=CC=C1[C@@]2(C)CC[C@@]2(C)[C@@H]3C[C@](C)(C(=O)OCc4cccc(C)c4)CC[C@]3(C)CC[C@]12C | –
20 | 100 nM | – | – | – | – | – | C#CCOC(=O)[C@]1(C)CC[C@]2(C)CC[C@]3(C)C4=CC=C5C(=CC(=O)C(OC(=O)N6CCCCC6)=C5C)[C@]4(C)CC[C@@]3(C)[C@@H]2C1 | 2400 nM

Row | IC50 (MDA-MB-231) | IC50 (MCF7) | inhibition [2] | IC50 (KB) | IC50 (A549) | IC50 [3] | SMILES | IC50 at 48 h [1]
21 | 400 nM | – | – | – | – | – | C#CCOC(=O)[C@]1(C)CC[C@]2(C)CC[C@]3(C)C4=CC=C5C(=CC(=O)C(OC(=O)CCC)=C5C)[C@]4(C)CC[C@@]3(C)[C@@H]2C1 | 2600 nM
22 | 300 nM | – | – | – | – | – | C#CCOC(=O)[C@]1(C)CC[C@]2(C)CC[C@]3(C)C4=CC=C5C(=CC(=O)C(OC(=O)N6CCN(c7cccc(OC)c7)CC6)=C5C)[C@]4(C)CC[C@@]3(C)[C@@H]2C1 | 1800 nM
23 | 300 nM | – | – | – | – | – | C#CCOC(=O)[C@]1(C)CC[C@]2(C)CC[C@]3(C)C4=CC=C5C(=CC(=O)C(OC(=O)N(C)CCC)=C5C)[C@]4(C)CC[C@@]3(C)[C@@H]2C1 | 900 nM
24 | 300 nM | – | – | – | – | – | C#CCOC(=O)[C@]1(C)CC[C@]2(C)CC[C@]3(C)C4=CC=C5C(=CC(=O)C(OC(=O)N(CC)CC)=C5C)[C@]4(C)CC[C@@]3(C)[C@@H]2C1 | 3200 nM
25 | 200 nM | – | – | – | – | – | C#CCOC(=O)[C@]1(C)CC[C@]2(C)CC[C@]3(C)C4=CC=C5C(=CC(=O)C(OC(=O)N(C)C)=C5C)[C@]4(C)CC[C@@]3(C)[C@@H]2C1 | 2000 nM
26 | 500 nM | – | – | – | – | – | C#CCOC(=O)[C@]1(C)CC[C@]2(C)CC[C@]3(C)C4=CC=C5C(=CC(=O)C(OC(C)=O)=C5C)[C@]4(C)CC[C@@]3(C)[C@@H]2C1 | 2400 nM
27 | 200 nM | – | – | – | – | – | C#CCOC(=O)[C@]1(C)CC[C@]2(C)CC[C@]3(C)C4=CC=C5C(=CC(=O)C(OC(=O)N6CCCC6)=C5C)[C@]4(C)CC[C@@]3(C)[C@@H]2C1 | 2700 nM
28 | 300 nM | – | – | – | – | – | C#CCOC(=O)[C@]1(C)CC[C@]2(C)CC[C@]3(C)C4=CC=C5C(=CC(=O)C(OC(=O)N(C)CCCC)=C5C)[C@]4(C)CC[C@@]3(C)[C@@H]2C1 | 1000 nM
29 | 300 nM | – | – | – | – | – | C#CCOC(=O)[C@]1(C)CC[C@]2(C)CC[C@]3(C)C4=CC=C5C(=CC(=O)C(OC(=O)N(C)CC)=C5C)[C@]4(C)CC[C@@]3(C)[C@@H]2C1 | 3000 nM
30 | 1100 nM | 2000 nM | 87.8% | 1900 nM | 4200 nM | – | CC1=C(O)C(=O)C=C2C1=CC=C1[C@@]2(C)CC[C@@]2(C)[C@@H]3C[C@](C)(C(=O)OCCC(C)C)CC[C@]3(C)CC[C@]12C | –
31 | 300 nM | – | – | – | – | – | C#CCOC(=O)[C@]1(C)CC[C@]2(C)CC[C@]3(C)C4=CC=C5C(=CC(=O)C(OC(=O)N6c7ccccc7CCc7ccccc76)=C5C)[C@]4(C)CC[C@@]3(C)[C@@H]2C1 | 1000 nM
32 | 200 nM | – | – | – | – | – | C#CCOC(=O)[C@]1(C)CC[C@]2(C)CC[C@]3(C)C4=CC=C5C(=CC(=O)C(OC(=O)N(c6ccccc6)c6ccccc6)=C5C)[C@]4(C)CC[C@@]3(C)[C@@H]2C1 | 3100 nM
33 | 200 nM | – | – | – | – | – | C#CCOC(=O)[C@]1(C)CC[C@]2(C)CC[C@]3(C)C4=CC=C5C(=CC(=O)C(OC(=O)N6CCN(c7ccccc7)CC6)=C5C)[C@]4(C)CC[C@@]3(C)[C@@H]2C1 | 1800 nM
34 | 300 nM | – | – | – | – | – | C#CCOC(=O)[C@]1(C)CC[C@]2(C)CC[C@]3(C)C4=CC=C5C(=CC(=O)C(OC(=O)N6CCN(C)CC6)=C5C)[C@]4(C)CC[C@@]3(C)[C@@H]2C1 | 2000 nM
35 | 200 nM | – | – | – | – | – | C#CCOC(=O)[C@]1(C)CC[C@]2(C)CC[C@]3(C)C4=CC=C5C(=CC(=O)C(OC(=O)N6c7ccccc7C=Cc7ccccc76)=C5C)[C@]4(C)CC[C@@]3(C)[C@@H]2C1 | 2200 nM
36 | 200 nM | – | – | – | – | – | C#CCOC(=O)[C@]1(C)CC[C@]2(C)CC[C@]3(C)C4=CC=C5C(=CC(=O)C(OC(=O)N6c7ccccc7Sc7ccccc76)=C5C)[C@]4(C)CC[C@@]3(C)[C@@H]2C1 | 2900 nM
37 | 100 nM | 1100 nM | 86.3% | 1000 nM | 1600 nM | – | CC1=C(O)C(=O)C=C2C1=CC=C1[C@@]2(C)CC[C@@]2(C)[C@@H]3C[C@](C)(C(=O)OCCBr)CC[C@]3(C)CC[C@]12C | –
38 | 200 nM | – | – | – | – | – | C#CCOC(=O)[C@]1(C)CC[C@]2(C)CC[C@]3(C)C4=CC=C5C(=CC(=O)C(OC(=O)N6CCN(c7ccccc7Cl)CC6)=C5C)[C@]4(C)CC[C@@]3(C)[C@@H]2C1 | 1900 nM
39 | 400 nM | – | – | – | – | – | C#CCOC(=O)[C@]1(C)CC[C@]2(C)CC[C@]3(C)C4=CC=C5C(=CC(=O)C(OC(=O)/C=C/c6cccc(C)c6)=C5C)[C@]4(C)CC[C@@]3(C)[C@@H]2C1 | 2900 nM

Row | SMILES | IC50 (MDA-MB-231) | IC50 (MCF7) | inhibition [2] | IC50 (KB) | IC50 (A549) | IC50 [3] | IC50 at 48 h [1]
40 | COC(=O)[C@]1(C)CC[C@]2(C)CC[C@]3(C)C4=CC=C5C(=CC(=O)C(O)=C5C)[C@]4(C)CC[C@@]3(C)[C@@H]2C1 [PRISTIMERIN] | 800 nM | 900 nM | 83.1% | 900 nM | 1100 nM | – | –
41 | CCOC(=O)[C@]1(C)CC[C@]2(C)CC[C@]3(C)C4=CC=C5C(=CC(=O)C(O)=C5C)[C@]4(C)CC[C@@]3(C)[C@@H]2C1 | 700 nM | 1000 nM | 85.7% | 1000 nM | 1700 nM | – | –
